From publication PMC8442886 (Science Advances, 2021)
Starred links: 1 amine or outer side, 2 acyl side, 3 side chain; linkers in the order of their positions; H or OH if unused. Positions of bridges follow the written chain, without caps; N, C: chain ends. Non-standard residues stand in square brackets, D forms with d. Residues, ends and D or L forms follow the SMILES beside them. No end group written: not given here. *: point of attachment. X1 = NC(=O)CC[C@@H]1NC(=O)[C@H](CO)N=C1N[C@@H](CO)C(=O)*; X2 = NC(=O)C[C@H](N[*:1])c1nc(C(=O)[*:2])cs1; X4 = NC(=O)C[C@H](N[*:1])c1nc(C(=O)[*:2])co1; X3 = O=C(c1csc([C@H](CO)N[*:1])n1)[*:2]

Columns and labels:
[1] = molecular target: T1, BacA (Rhizobium meliloti, UniProt Q08120); experiment: Microscale thermophoresis; format: binding, Sinorhizobium meliloti; settings: BacA-ND complex; MST
T1 sequence (Q08120 1-420): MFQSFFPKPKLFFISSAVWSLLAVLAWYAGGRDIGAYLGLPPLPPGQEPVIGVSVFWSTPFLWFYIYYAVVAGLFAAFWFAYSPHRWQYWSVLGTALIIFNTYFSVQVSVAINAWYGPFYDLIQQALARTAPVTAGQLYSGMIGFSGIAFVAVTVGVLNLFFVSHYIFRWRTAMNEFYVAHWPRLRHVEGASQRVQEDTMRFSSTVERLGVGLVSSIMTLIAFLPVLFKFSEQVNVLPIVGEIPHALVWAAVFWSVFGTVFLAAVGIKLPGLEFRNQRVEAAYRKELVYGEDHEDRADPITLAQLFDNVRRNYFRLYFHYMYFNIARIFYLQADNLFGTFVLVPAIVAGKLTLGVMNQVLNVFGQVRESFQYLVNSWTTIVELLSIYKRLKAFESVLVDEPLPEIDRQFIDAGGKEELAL
Outline: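 Purified protein mixed into DDM-solubilized lipid (7.5 mM lipid, 33 mM DDM) for 30 min at 28°C. Alexa Fluor 647–labeled MSP1E3D1 (S22C/A121C) added, then Amberlite XAD-2 overnight at 28°C, and nanodiscs purified by SEC. Labeled nanodiscs (20 nM) incubated 15 min in the dark with test compound in 20 mM K-Hepes pH 8, 150 mM KCl, 0.005% Tween 20 (DMSO 1.25% final). Kd from a 1:1 fit of the MST signal, three independent measurements.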

[2] = test system: E. coli ΔsbmA cells (JW0368) expressing SbmA mutants; format: cell-based, Escherichia coli; settings: for antibiotic sensitivity of cells carrying SbmA Tyr116 mutation: Tyr116 (potential periplasmic gate) mutant
[3] = molecular target: Escherichia coli inner membrane transporter SbmA (E. coli) (UniProt P0AFY6); experiment: MST
[4] = molecular target: the molecule itself; experiment: cryo-EM structure
[5] = molecular target: the molecule itself; experiment: cryo-EM structure; remark: listed apart in the source

Molecule: bleomycin
- Kd [1]: 19 ± 11 nM
- antibiotic sensitivity of cells carrying SbmA Tyr116 mutation [2]: slightly increased sensitivity
- antibiotic sensitivity of cells carrying SbmA Tyr368Ala mutant ([2]; Tyr368Ala (first internal gate) mutant): additionally sensitized

Molecule: CC(C)C[C@H](NC(=O)CNC(=O)CNC(=O)[C@@H](NC(=O)c1csc([C@H](CC(N)=O)NC(=O)[C@H](C)NC(=O)[C@H](CO)NC(=O)c2coc([C@H](CC(N)=O)NC(=O)[C@H](CO)NC(=O)c3csc([C@H](CO)NC(=O)[C@H](C)NC(=O)c4csc([C@H](CC(N)=O)NC(=O)CNC(=O)[C@@H]5CCCN5C(=O)[C@H](CO)NC5=N[C@@H](CO)C(=O)N[C@H]5CCC(N)=O)n4)n3)n2)n1)[C@@H](C)O)C(=O)O [KLB, klebsazolicin] (X1-PG[X2]A[X3]S[X4]SA[X2]TGGL-OH; C-terminus assumed)
- antibiotic sensitivity of cells carrying SbmA Tyr116 mutation [2]: resistant

Molecule: klebsazolicin (peptide)
- Kd [3]: 849 nM

Molecule: microcin J25 (GGAGHVPEYFVGIGTPISFYG; lactam N-8; ends not checked; UniProt Q9X2V7 38-58, looked up) [MccJ25]
- antibiotic sensitivity of cells carrying SbmA Tyr116 mutation [2]: resistant

B1: Escherichia coli inner membrane transporter SbmA (natural protein, E. coli)
chain: MFKSFFPKPGTFFLSAFVWALIAVIFWQAGGGDWVARITGASGQIPISAARFWSLDFLIFYAYYIVCVGLFALFWFIYSPHRWQYWSILGTALIIFVTWFLVEVGVAVNAWYAPFYDLIQTALSSPHKVTIEQFYREVGVFLGIALIAVVISVLNNFFVSHYVFRWRTAMNEYYMANWQQLRHIEGAAQRVQEDTMRFASTLENMGVSFINAIMTLIAFLPVLVTLSAHVPELPIIGHIPYGLVIAAIVWSLMGTGLLAVVGIKLPGLEFKNQRVEAAYRKELVYGEDDATRATPPTVRELFSAVRKNYFRLYFHYMYFNIARILYLQVDNVFGLFLLFPSIVAGTITLGLMTQITNVFGQVRGAFQYLINSWTTLVELMSIYKRLRSFEHELDGDKIQEVTHTLS
- stoichiometry N [4]: 2

B2: BacA from Sinorhizobium meliloti (natural protein, S. meliloti, UniProt Q08120 1-420, looked up)
chain: T1 sequence (Q08120 1-420)
- binding result [5]: binds
